The source of these data is ChEMBL document CHEMBL1154775, “Discovery of dermorphin-based affinity labels with subnanomolar affinity for mu opioid receptors” (J Med Chem, 2009).

Activity calls are given as the source filed them. The calls are words filed in the database; no cut-off is given here. Numbered stars: 1 amine (or outer) side, 2 acyl side, 3 side chain; on linkers, the order of the positions; unused ones are H or OH. Square brackets hold non-standard residues; d marks the D form. Peptide text beside a SMILES is read from it. X6 = O=C(CBr)N(CCCC[C@@H](N[*:1])C(=O)[*:2])C(=O)CBr; X1 = O=C(CBr)N(CCC[C@@H](N[*:1])C(=O)[*:2])C(=O)CBr; X7 = CC(=O)N(CCCC[C@@H](N[*:1])C(=O)[*:2])C(C)=O; X8 = CC(=O)N(CCC[C@@H](N[*:1])C(=O)[*:2])C(C)=O; X5 = O=C([C@@H](CCCCN(N=C=S)N=C=S)N[*:1])[*:2]; X4 = O=C([C@@H](CCCN(N=C=S)N=C=S)N[*:1])[*:2]

The target of assay [1] is T1, Mu-type opioid receptor (Homo sapiens, UniProt P35372). Conditions: CHO; 0.11 nM.
In assay [2] the target is T1, Mu-type opioid receptor. The experiment in a line: Inhibition of [3H]DAMGO binding to mu opioid receptor expressed in CHO cells after 90 mins by WRIB assay. Format: cell-based. In a few lines: (§1)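 Wash-resistant inhibition of binding in MOR-expressing CHO cell membranes. Membranes were incubated with peptide, either near its IC50 or at higher concentrations, then washed extensively to remove noncovalently bound ligand. Remaining [3H]DAMGO binding was then measured and expressed as % inhibition against untreated control. Acetylated reversible analogues were run alongside to verify that the wash was complete.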

The target of assay [3] is T1, Mu-type opioid receptor. Kind of assay: Displacement of [3H]DAMGO from mu opioid receptor expressed in CHO cells after 90 mins by scintillation counting relative to dermorphin. Format: cell-based. For orientation: Displacement assays read how much labelled ligand stays bound in the presence of the test substance.
Assay [4] deals with Delta-type opioid receptor (Homo sapiens, UniProt P41143). Kind of assay: Displacement of [3H]DPDPE from delta opioid receptor expressed in CHO cells after 90 mins by scintillation counting. Format: cell-based. In a few lines:
(§2)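 Competitive radioligand binding on CHO cells stably expressing MOR or DOR. Radioligand was [3H]DAMGO for MOR and [3H]DPDPE for DOR. IC50 values were measured under standard conditions.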

Assay [5] in a line: Selectivity ratio of IC50 for delta opioid receptor to IC50 for mu opioid receptor. In a few lines: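 MOR selectivity was calculated as the ratio of DOR IC50 to MOR IC50. Both IC50s came from CHO-cell binding, with [3H]DPDPE as the DOR radioligand and [3H]DAMGO as the MOR radioligand. Ratios depend on the radioligand concentration used.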
The target in assay [6] is T1, Mu-type opioid receptor. The experiment in a line: Displacement of [3H]DAMGO from mu opioid receptor expressed in CHO cells after 90 mins by scintillation counting. It counts as cell-based. The essentials: as §2
Assay [7] addresses Mu-type opioid receptor (Cavia porcellus) (UniProt P97266). The experiment in a line: Ratio of compound IC50 to beta-FNA IC50 for mu opioid receptor in guinea pig brain membrane. Format: cell membranes.
For assay [8], the target named is T1, Mu-type opioid receptor. The experiment in a line: Ratio of dermorphin IC50 to compound IC50 for mu opioid receptor expressed in CHO cells. Format: cell-based.
The target in assay [9] is Mu-type opioid receptor (Rattus norvegicus) (UniProt P33535). The experiment in a line: Inhibition of [3H]naloxone binding to mu opioid receptor in rat brain membrane. It counts as cell membranes.
The target of assay [10] is Mu-type opioid receptor (Rattus norvegicus, UniProt P33535). The experiment in a line: (§3) Inhibition of [3H]DAMGO binding to mu opioid receptor in rat brain membrane. It counts as cell membranes.
Assay [11] has as its target Mu-type opioid receptor (Rattus norvegicus) (UniProt P33535). Described as §3. It counts as cell membranes.
The target in assay [12] is T1, Mu-type opioid receptor. The experiment in a line: Inhibition of [3H]DAMGO binding to mu opioid receptor expressed in CHO cells at 0.4 nM after 90 mins by WRIB assay. It counts as cell-based. The essentials: as §1
Assay [13] addresses Mu-type opioid receptor (Cavia porcellus, UniProt P97266). The experiment in a line: Displacement of beta-[3H]FNA from mu opioid receptor in guinea pig brain membrane. It counts as cell membranes.
Assay [14] can be described thus: Ratio of dermorphin selectivity for mu opioid receptor over delta opioid receptor to compound selectivity for mu opioid receptor over delta opioid receptor.
In assay [15] the target is T1, Mu-type opioid receptor. Conditions: CHO; 0.43 nM.
Assay [16] deals with T1, Mu-type opioid receptor. The experiment in a line: Inhibition of [3H]DAMGO binding to mu opioid receptor expressed in CHO cells at 7 nM after 90 mins by WRIB assay. It counts as cell-based. In a few lines: as §1

T1 sequence (P35372 whole entry): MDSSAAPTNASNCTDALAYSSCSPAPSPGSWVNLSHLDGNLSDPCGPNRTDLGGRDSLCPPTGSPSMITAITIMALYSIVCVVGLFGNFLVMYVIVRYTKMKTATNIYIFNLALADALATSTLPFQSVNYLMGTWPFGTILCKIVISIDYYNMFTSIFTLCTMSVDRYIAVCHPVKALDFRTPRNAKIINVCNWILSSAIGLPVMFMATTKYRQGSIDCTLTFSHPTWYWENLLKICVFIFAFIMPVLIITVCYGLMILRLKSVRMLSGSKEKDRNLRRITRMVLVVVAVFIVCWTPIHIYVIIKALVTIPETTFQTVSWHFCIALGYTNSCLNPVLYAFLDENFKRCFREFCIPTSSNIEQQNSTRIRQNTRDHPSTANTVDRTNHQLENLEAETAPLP
Chain of Delta-type opioid receptor (P41143 whole entry): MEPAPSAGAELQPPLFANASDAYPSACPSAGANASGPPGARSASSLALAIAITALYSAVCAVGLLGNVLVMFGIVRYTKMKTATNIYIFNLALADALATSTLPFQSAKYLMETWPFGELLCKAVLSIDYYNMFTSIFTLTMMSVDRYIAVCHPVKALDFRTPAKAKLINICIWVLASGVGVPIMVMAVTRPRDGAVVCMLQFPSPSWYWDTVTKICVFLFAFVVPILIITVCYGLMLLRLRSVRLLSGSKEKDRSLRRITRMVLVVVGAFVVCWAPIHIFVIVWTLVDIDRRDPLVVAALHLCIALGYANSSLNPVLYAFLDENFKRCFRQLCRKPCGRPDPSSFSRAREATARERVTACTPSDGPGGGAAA
Chain of Mu-type opioid receptor (Cavia porcellus) (P97266 whole entry): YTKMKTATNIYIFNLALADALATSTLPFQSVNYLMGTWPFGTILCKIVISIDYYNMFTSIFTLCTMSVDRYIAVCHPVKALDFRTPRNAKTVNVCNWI
Chain of Mu-type opioid receptor (Rattus norvegicus) (P33535 whole entry): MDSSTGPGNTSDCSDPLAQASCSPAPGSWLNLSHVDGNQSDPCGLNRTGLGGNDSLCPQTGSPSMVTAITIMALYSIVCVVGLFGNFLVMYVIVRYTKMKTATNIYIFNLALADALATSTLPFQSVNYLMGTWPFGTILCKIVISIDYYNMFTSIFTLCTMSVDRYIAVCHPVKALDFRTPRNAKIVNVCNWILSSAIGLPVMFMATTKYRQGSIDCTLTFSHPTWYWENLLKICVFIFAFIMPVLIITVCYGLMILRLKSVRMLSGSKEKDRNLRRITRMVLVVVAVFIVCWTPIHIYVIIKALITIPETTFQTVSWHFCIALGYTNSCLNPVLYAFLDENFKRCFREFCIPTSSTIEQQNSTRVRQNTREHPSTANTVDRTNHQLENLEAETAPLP
Chain of Mu-type opioid receptor (Rattus norvegicus, UniProt P33535) (P33535 whole entry): as above
Chain of Mu-type opioid receptor (Cavia porcellus, UniProt P97266) (P97266 whole entry): as the sequence (P97266 whole entry) above

As for `N[C@@H](Cc1ccc(O)cc1)C(=O)N[C@H](CCCN(C(=O)CBr)C(=O)CBr)C(=O)N[C@@H](Cc1ccccc1)C(=O)NCC(=O)N[C@@H](Cc1ccc(O)cc1)C(=O)N1CCC[C@H]1C(=O)N[C@@H](CO)C(=O)O` (H-Y[X1]FGYPS-OH), in assay [1], the inhibition entry was “inactive”. Also, in assay [2], the inhibition entry was “Dose-dependent effect”. The Activity in [3] was found to be 6.54. The values for the IC50 in assay [4] and in assay [6] were 0.342 µM and 0.00011 µM, respectively. Further, the Ratio IC50 is 3110 in assay [5], 3 in assay [7] and 7 in assay [8].
Take `C[C@@H](NC(=O)[C@@H](N)Cc1ccc(O)cc1)C(=O)NCC(=O)N(C)c1ccccc1`: in [9], the inhibition entry was “Dose-dependent effect”.
For `CC(C)C[C@@H](CSSc1ncccc1[N+](=O)[O-])NC(=O)[C@H](Cc1ccccc1)NC(=O)CNC(=O)C(C)NC(=O)[C@@H](N)Cc1ccc(O)cc1` (stereo in doubt), the IC50 in [10] was found to be 0.019 µM. For the same molecule, the inhibition entry in assay [11] is “Dose-dependent effect”.
Turning to `CC(=O)N(CCCC[C@@H](NC(=O)[C@@H](N)Cc1ccc(O)cc1)C(=O)N[C@@H](Cc1ccccc1)C(=O)NCC(=O)N[C@@H](Cc1ccc(O)cc1)C(=O)N1CCC[C@H]1C(=O)N[C@@H](CO)C(=O)O)C(C)=O` (H-Y[X7]FGYPS-OH), the Activity in assay [3] was 0.02. In addition, the values for the half-maximal inhibitory concentration (IC50) in [4] and in [6] were 0.436 µM and 0.0298 µM, respectively. Besides, the Ratio IC50 in assay [5] amounted to 15.
In the case of `N[C@@H](Cc1ccc(O)cc1)C(=O)N[C@H](CCCCN(N=C=S)N=C=S)C(=O)N[C@@H](Cc1ccccc1)C(=O)NCC(=O)N[C@@H](Cc1ccc(O)cc1)C(=O)N1CCC[C@H]1C(=O)N[C@@H](CO)C(=O)O` (H-Y[X5]FGYPS-OH), the inhibition entry in assay [2] was “Dose-dependent effect”; in assay [12] it was 31%. The molecule further had an Activity in [3] of 1.89. The IC50 in [4] amounted to 0.0971 µM; in assay [6] it was 0.00038 µM. For the same molecule, the Ratio IC50 amounted to 255 in assay [5] and 2 in [8].
In [3], `CC(=O)N(CCC[C@@H](NC(=O)[C@@H](N)Cc1ccc(O)cc1)C(=O)N[C@@H](Cc1ccccc1)C(=O)NCC(=O)N[C@@H](Cc1ccc(O)cc1)C(=O)N1CCC[C@H]1C(=O)N[C@@H](CO)C(=O)O)C(C)=O` (H-Y[X8]FGYPS-OH) registered an Activity of 0.17. The figures for the IC50 in [4] and in assay [6] were 0.272 µM and 0.00425 µM, respectively. For the same molecule, the Ratio IC50 in assay [5] is 64.
Molecule `COC(=O)/C=C/C(=O)N[C@@H]1CC[C@@]2(O)[C@H]3Cc4ccc(O)c5c4[C@@]2(CCN3CC2CC2)[C@H]1O5` gave an IC50 in assay [13] of 0.0022 µM.
Regarding `N[C@@H](Cc1ccc(O)cc1)C(=O)N[C@H](CCCN(N=C=S)N=C=S)C(=O)N[C@@H](Cc1ccccc1)C(=O)NCC(=O)N[C@@H](Cc1ccc(O)cc1)C(=O)N1CCC[C@H]1C(=O)N[C@@H](CO)C(=O)O` (H-Y[X4]FGYPS-OH), the Activity in assay [3] was 0.89. Further, the IC50 worked out at 0.0238 µM in assay [4] and 0.00081 µM in [6]. In addition, in assay [14], the Ratio worked out at 9. Moreover, the values for the Ratio IC50 in assay [5] and in assay [7] were 29 and 3, respectively. The same molecule yielded an inhibition in assay [15] of 40%.
`N[C@@H](Cc1ccc(O)cc1)C(=O)N[C@H](CCCCN(C(=O)CBr)C(=O)CBr)C(=O)N[C@@H](Cc1ccccc1)C(=O)NCC(=O)N[C@@H](Cc1ccc(O)cc1)C(=O)N1CCC[C@H]1C(=O)N[C@@H](CO)C(=O)O` (H-Y[X6]FGYPS-OH): in [3], the Activity was 0.14. Further, the figures for the half-maximal inhibitory concentration (IC50) in [4] and in assay [6] were 0.382 µM and 0.00523 µM, respectively. Further, the Ratio in [14] was determined as 4. Besides, the Ratio IC50 in assay [5] was 73; in [7] it was 3. This molecule returned an inhibition in [16] of 32%.

In general, inhibition refers to the share of the control response that was lost under treatment. As usually defined, the IC50 is the concentration at which inhibition is half-maximal. Low values mean higher potency, high ones lower potency.
